Results published in ChEMBL document CHEMBL1126685, “Bronchodilator activity of xanthine derivatives substituted with functional groups at the 1- or 7-position” (J Med Chem, 1993).
pEC50, pKi: −log10 of the molar value.

Key:
Cavia porcellus [1] = test: Positive chronotropic effect, 15% increase in heart rate of male Hartley guinea pigs on intraduodenal administration (mean of 3-5 animals); format: functional
Outline: (§1)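 Urethane-anesthetized (1.5 g/kg ip), ventilated male Hartley guinea pigs; compound suspended in 0.5% carboxymethylcellulose given intraduodenally 5 min before iv acetylcholine 40 μg/kg (jugular, every 15 min, after three stable responses); Konzett–Rossler overflow bronchospasm and carotid-pulse heart rate followed 110 min.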

[2] = target: Adenosine A2 receptor (guinea pig); test: Binding affinity against adenosine A2 receptor of striatal membrane using [3H]CGS-21680 as a radioligand
Cavia porcellus [3] = test: Bronchodilatory effect, 50% inhibition of spasmogen-induced response in male Hartley guinea pigs on intraduodenal administration; format: functional; outline: as §1
[4] = Bronchoselectivity expressed as ratio of stimulatory activity in the right atrium (EC15) to relaxant activity in the tracheal muscle (EC50); format: functional, Cardiac atrium
Adenosine receptor A1 [5] = target: T1, Adenosine receptor A1 (Cavia porcellus, UniProt P47745); test: Binding affinity against adenosine A1 receptor of cerebral cortex using [3H]CPX as a radioligand; format: tissue-based
T1 sequence (P47745 whole entry): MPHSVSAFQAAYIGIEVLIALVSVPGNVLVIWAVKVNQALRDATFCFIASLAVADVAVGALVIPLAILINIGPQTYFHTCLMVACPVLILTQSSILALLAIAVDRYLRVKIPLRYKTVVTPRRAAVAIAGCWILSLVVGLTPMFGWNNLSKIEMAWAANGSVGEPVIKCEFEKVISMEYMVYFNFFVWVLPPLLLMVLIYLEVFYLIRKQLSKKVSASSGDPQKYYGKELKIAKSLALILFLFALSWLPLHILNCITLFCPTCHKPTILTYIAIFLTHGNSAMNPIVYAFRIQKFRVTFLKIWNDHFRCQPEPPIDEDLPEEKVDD

[6] = target: cyclic AMP phosphodiesterase (guinea pig); test: Inhibition of cyclic AMP-phosphodiesterase ( PDE) in the supernatant of tracheal muscle homogenate
[7] = Bronchoselectivity, ratio of positive chronotropic action (ED15) to bronchodilator action (ED50); format: functional
Cavia porcellus [8] = organism: Cavia porcellus; test: Effective concentration required in vitro for heart stimulation (right atrium) in guinea pig; format: functional; settings: Cardiac atrium
Outline: (§2)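 Isolated right atrium of male Hartley guinea pigs, 25 °C Krebs-Henseleit gassed 95% O2–5% CO2, 0.5 g tension; cumulative concentrations; beating rate via cardiometer triggered by isometric contraction. EC15 = concentration raising rate 15% above unstimulated; 3–5 experiments.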

Cavia porcellus [9] = organism: Cavia porcellus; test: Effective concentration required in vitro for tracheal muscle (from male Hartley guinea pigs) relaxation; format: functional; settings: Trachea
Outline: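 Tracheal ring chains from male Hartley guinea pigs (300–500 g), 37 °C Krebs-Henseleit pH 7.4, 95% O2–5% CO2, 0.5 g tension, spontaneous tone; cumulative compound addition, isotonic recording.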

Adenosine receptor A1 [10] = target: T1, Adenosine receptor A1; test: Binding affinity against Adenosine A1 receptor of cerebral cortex using [3H]-CPX; format: tissue-based
Cavia porcellus [11] = organism: Cavia porcellus; test: In vitro guinea pig heart stimulation (right atrium); format: functional; settings: Cardiac atrium; outline: as §2

SMILES | ED15 (Cavia porcellus [1]) [mg/kg] | Ki [2] [µM] | ED50 (Cavia porcellus [3]) [mg/kg] | Selectivity [4] | pKi (Adenosine receptor A1 [5]) | Ki [6] [µM] | Selectivity [7] | EC15 (Cavia porcellus [8]) [µM] | pEC50 (Cavia porcellus [9]) | pKi (Adenosine receptor A1 [10]) | EC15 (Cavia porcellus [11]) [µM]
CCCn1c(=O)n(CCOCC)c(=O)c2[nH]cnc21 | 20 | 12 | 1.7 | 361 | 5.72 | 22.3 | 11.8 | 25.3 | 7.15 |  | 
CCCn1c(=O)n(C)c(=O)c2c1ncn2CCOC |  | 58.7 |  | 2.8 | 4.91 | 72.7 |  | > 100 | 4.44 |  | 
CCCn1c(=O)n(CCN(C)C)c(=O)c2[nH]cnc21 | > 100 | > 200 | 5.65 | 37 | 5.37 | 9 | > 17.7 | > 100 | 5.57 |  | 
CCCn1c(=O)c2nc[nH]c2n(CCC)c1=O | 25.5 |  | 4.69 |  | 6.68 |  |  | 20 |  |  | 
CCCn1cnc2c1c(=O)n(C)c(=O)n2CCC | > 100 | 43.8 | 27.5 | 20 |  |  | > 3.6 | > 100 | 5.30 |  | 
CCCn1c(=O)n(CCCN(C)C)c(=O)c2[nH]cnc21 |  | > 200 |  | 4.9 | 4.36 | 92 |  | > 100 | 4.69 |  | 
CCCn1c(=O)[nH]c(=O)c2nc[nH]c21 [ENPROFYLLINE] | 95.1 |  |  |  |  |  |  | 18.3 |  |  | 
C=CCn1c(=O)c2[nH]cnc2n(CCC)c1=O |  | 11.8 |  | 3.4 | 5.77 | 27.3 |  | 5.4 | 5.80 |  | 
CCCn1c(=O)n(C)c(=O)c2c1ncn2CCOCC | 25.2 | 22.9 | 12.1 | 21.7 | 4.61 | 136 | 2.1 | > 100 | 5.34 |  | 
CCCn1c(=O)n(C)c(=O)c2c1ncn2CCO |  | > 200 |  | 3.1 | 4.38 | 28.7 |  | > 100 | 4.50 |  | 
CCCn1c(=O)n(C)c(=O)c2c1ncn2CC |  |  |  |  |  |  |  | > 100 |  |  | 
CCCn1c(=O)n(C)c(=O)c2c1ncn2CCC(C)=O |  | > 200 |  | 8.2 | 4.52 | 32.8 |  | > 100 | 4.91 |  | 
CCCn1c(=O)n(CCCOC)c(=O)c2[nH]cnc21 | 10.7 | 15.7 | 0.72 | 10.8 | 4.91 | 48.7 | 14.9 | 31.3 | 5.54 |  | 
CCCn1c(=O)n(C)c(=O)c2c1ncn2CCCO |  | > 200 |  | 4.4 | 3.95 | 26.2 |  | > 100 | 4.65 |  | 
CCCn1c(=O)n(C)c(=O)c2c1ncn2CC#N |  | 12.8 |  | 2.8 | 5.18 | 16.5 |  | > 100 | 4.45 |  | 
CCCCn1c(=O)c2c(ncn2CC(C)=O)n(CCCC)c1=O [DENBUFYLLINE] | 90 |  | 5.9 |  |  |  |  |  | 8.00 | 4.78 | 6
CCCn1c(=O)n(CCC#N)c(=O)c2[nH]cnc21 |  | 162 |  | 2.5 | 4.80 | 40.8 |  | 4.3 | 5.77 |  | 
CCCn1c(=O)n(CC(C)=O)c(=O)c2[nH]cnc21 |  | > 200 |  | 3.1 | 4.94 | 46.4 |  | 45.7 | 4.83 |  | 
CCCn1c(=O)n(C)c(=O)c2c1ncn2CC(=O)O |  |  |  |  | < 3.70 |  |  | > 100 | < 4.00 |  | 
CCCn1c(=O)n(CCOC)c(=O)c2[nH]cnc21 |  | 21.6 |  | 9 | 5.60 | 8.2 |  | 6.3 | 6.15 |  | 
CCCn1c(=O)n(C)c(=O)c2c1ncn2CCCN(C)C |  | > 200 |  | 1 | < 3.70 | > 200 |  | > 100 | < 4.00 |  | 

SMILES | ED15 (Cavia porcellus [1]) [mg/kg] | Ki [2] [µM] | ED50 (Cavia porcellus [3]) [mg/kg] | Selectivity [4] | pKi (Adenosine receptor A1 [5]) | Ki [6] [µM] | Selectivity [7] | EC15 (Cavia porcellus [8]) [µM] | pEC50 (Cavia porcellus [9]) | pKi (Adenosine receptor A1 [10]) | EC15 (Cavia porcellus [11]) [µM]
CCCn1c(=O)n(CCC(N)=O)c(=O)c2[nH]cnc21 |  | > 200 |  | 2.4 | 4.50 | 56.3 |  | 31.2 | 4.88 |  | 
CCCn1c(=O)n(CCCO)c(=O)c2[nH]cnc21 |  | 68.7 |  | 5.2 | 4.92 | 12.6 |  | 26.4 | 5.29 |  | 
CCCn1c(=O)n(C)c(=O)c2c1ncn2CCC(=O)O |  | > 200 |  | 1 | < 3.70 | > 200 |  | > 100 | < 4.00 |  | 
CCCn1c(=O)n(CCCCC(C)=O)c(=O)c2[nH]cnc21 | 13.5 |  | 2.55 | 62 | 4.64 | 16.4 | 5.3 | 3.6 | 7.22 |  | 
CCCn1c(=O)n(C)c(=O)c2[nH]cnc21 | 5.7 | 8 | 4.44 | 2.1 |  |  | 1.3 | 3.3 | 5.80 |  | 
C=CCCn1cnc2c1c(=O)n(C)c(=O)n2CCC |  | 5.6 |  | 1.8 | 5.22 | 29.9 |  | 30.6 | 4.77 |  | 
CCCn1c(=O)n(C)c(=O)c2c1ncn2CCN(C)C |  | > 200 |  | 1 | < 3.70 | 53 |  | > 100 | < 4.00 |  | 
Cn1c(=O)c2nc[nH]c2n(C)c1=O.O [THEOPHYLLINE] | 20.2 |  |  |  |  |  |  | 62 |  |  | 
CCCn1c(=O)n(C)c(=O)c2c1ncn2CC(N)=O |  | > 200 |  | 1 | < 3.70 | 119 |  | > 100 | < 4.00 |  | 
CCCn1c(=O)n(C)c(=O)c2c1ncn2CC(C)=O | 30 | > 200 | 1.49 | 19.7 | 4.02 | 20.7 | 20.1 | 37.5 | 5.72 |  | 
CCCn1c(=O)n(CCC(=O)O)c(=O)c2[nH]cnc21 |  | > 200 |  | 4.7 | < 3.70 | 60 |  | > 100 | 4.67 |  | 
CCCn1c(=O)n(CCC(C)=O)c(=O)c2[nH]cnc21 |  | 144 |  | 7.7 | 4.95 | 13 |  | 27 | 5.46 |  | 
CCCn1c(=O)n(CC(N)=O)c(=O)c2[nH]cnc21 |  |  |  |  | 4.40 |  |  | > 100 | < 4.00 |  | 
CCCn1c(=O)n(CC)c(=O)c2[nH]cnc21 |  | 3.9 |  | 4.7 |  |  |  | 6.1 | 5.89 |  | 
CCCn1c(=O)n(C)c(=O)c2c1ncn2CCC#N |  | > 200 |  | 3.6 | 4.05 | 46 |  | > 100 | 4.56 |  | 
CCCn1c(=O)n(CC(=O)O)c(=O)c2[nH]cnc21 |  | > 200 |  | 2.4 | < 3.70 | > 200 |  | > 100 | 4.39 |  | 
CCCn1c(=O)n(C)c(=O)c2c1ncn2CCC(N)=O |  |  |  |  | < 3.70 |  |  | > 100 | < 4.00 |  | 
C=CCn1cnc2c1c(=O)n(C)c(=O)n2CCC |  |  |  |  | 4.81 |  |  | 22.4 | 4.95 |  | 
CCCn1c(=O)n(CCO)c(=O)c2[nH]cnc21 |  | > 200 |  | 3.9 | 4.30 | 14.1 |  | 2 | 6.29 |  | 
CC(=O)CCCCn1c(=O)c2c(ncn2C)n(C)c1=O [PENTOXIFYLLINE] | 39.4 |  | 43 |  | 3.74 |  |  | 52.4 | 4.55 |  | 
CCCn1c(=O)n(CC#N)c(=O)c2[nH]cnc21 |  |  |  |  | 5.68 |  |  | 1.7 | 5.38 |  | 
